These results are taken from ChEMBL document CHEMBL5543129, “Peptide Inhibitor Targeting the Extraterminal Domain in BRD4 Potently Suppresses Breast Cancer Both In Vitro and In Vivo” (J Med Chem, 2024).

Active and inactive are the calls of the source. The calls are words filed in the database; no cut-off is given here. Square brackets hold non-standard residues; d marks the D form. Peptide text beside a SMILES is read from it. Hyp = O=C(O)[C@@H]1C[C@@H](O)CN1; Ahx = NCCCCCC(=O)O

For data set [1], the system named is T47D. Put plainly: Antiproliferative activity against human T47D cells at 10 uM incubated for 1 week in presence of JMJD6 inhibitor by CellTiter 96 Aqueous One Solution based assay. It is filed as functional, cell-based. Conditions: time 1.0 weeks.
For a further data set, the system named is Mus musculus. Put plainly: Downregulation of CCND1 mRNA expression in BALB/c mouse tumor xenografted with human MCF7 cells at 25 mg/kg, ip administered every 2 days by RT-qPCR analysis. It is filed as functional, organism-based. Background: A xenograft is tissue or cells of one species grown in another, often human tumour cells in immunodeficient mice.

Data set [2] deals with MDA-MB-231. Put plainly: Downregulation of […] gene expression in human MDA-MB-231 cells at 10 uM incubated for 6 hrs by RT-qPCR analysis. It is filed as functional, cell-based. Summed up: (§1)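 Cells treated with peptide (10 μM) for 6 h; c-Myc, N-myc and CCND1 mRNA measured by RT-qPCR. Three biological repeats.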
On the technique in general: Real-time PCR tracks product formation cycle by cycle.

In data set [3] the test system is T47D. Put plainly: Antiproliferative activity against human T47D cells at 10 uM incubated for 1 week in presence of fulvestrant by CellTiter 96 Aqueous One Solution based assay. It is filed as functional, cell-based. Conditions: time 1.0 weeks.
In data set [4] the test system is MDA-MB-231. Put plainly: Inhibition of colony formation in human MDA-MB-231 cells at 10 uM incubated for 2 weeks in presence of 5 uM JQ1 by crystal violet staining based assay. It is filed as functional, cell-based. Summed up:
(§2)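 Cells are seeded at 1 × 10^3/well and treated with peptide (10 μM) for 2 weeks, alone or with JQ1 5 μM, iJMJD6 10 μM, ICI 2.5 μM, or tamoxifen 3 μM (tamoxifen-resistant lines). Colonies are stained with crystal violet, dissolved in 10% acetic acid, and read at 590 nm. Three biological repeats.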

A short description of data set [5]: Toxicity in BALB/c mouse xenografted with human MCF7 cells assessed as change in lung morphology at 12.5 mg/kg, ip administered every 2 days in presence of 50 mg/kg JQ1. The data set is classed as organism-based. Conditions: in vivo, 48 h.
In data set [6] the test system is MCF7. Put plainly: Antitumor activity against human MCF7 cells xenografted in BALB/c nude mouse assessed as reduction in tumor volume at 12.5 mg/kg, ip administered every 2 days in presence of 12.5 mg/kg JMJD6 inhibitor. It is filed as functional, organism-based. The method, boiled down: (§3)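 Female BALB/c nude mice given 5 × 10^6 cells sc (MCF7 mice with E2 10^-2 M every 2 days), randomised at ~50 mm3. Peptide 12.5 mg/kg ip (saline) every 2 days, plus JQ1 50 mg/kg ip (DMSO/10% HPBCD 1:10) every 2 days or iJMJD6 12.5 mg/kg ip (DMSO/PBS 1:20). Caliper volume every 2 days; tumours weighed at the end.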

Data set [7] is described as follows: Toxicity in BALB/c mouse xenografted with human MDA-MB-231 cells assessed as change in kidney morphology at 12.5 mg/kg, ip administered every 2 days in presence of 50 mg/kg JQ1. The data set is classed as organism-based. Conditions: in vivo, 48 h. The method, boiled down: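 Female BALB/c nude mice (4–6 weeks) carried sc MDA-MB-231 xenografts (5 × 10^6 cells) and were randomized at about 50 mm3. Peptide (12.5 mg/kg ip in saline) and JQ1 (50 mg/kg ip, DMSO/10% HPBCD 1:10) were given every 2 days, alone or combined. Body weight was recorded, and heart, liver, spleen, lung and kidney morphology and weight were assessed.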

The nature of data set [8]: Toxicity in BALB/c mouse xenografted with human MCF7 cells assessed as change in heart morphology at 12.5 mg/kg, ip administered every 2 days in presence of 50 mg/kg JQ1. It is filed as organism-based. Conditions: in vivo, 48 h.
Data set [9] deals with T47D. Put plainly: Antiproliferative activity against human T47D cells at 10 uM incubated for 1 week in presence of tamoxifen by CellTiter 96 Aqueous One Solution based assay. It is filed as functional, cell-based. Conditions: time 1.0 weeks. Summed up: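 Tamoxifen-resistant MCF7 or T47D cells treated with peptide (10 μM) or tamoxifen (3 μM), alone or combined. Viability read by MTS reagent, 1 h at 37 °C, A490.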

Data set [10] can be described thus: Downregulation of c-Myc protein expression in human MCF7 cells assessed as fold change in remaining c-Myc level at 10 uM incubated for 24 hrs by immunoblotting analysis (reference value: 1). The data set is classed as functional. Summed up: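 Cells (MCF7 or MDA-MB-231 in DMEM, 10% FBS, 37 °C, 5% CO2) are treated with peptide for 24 h. Lysates are taken in Tris/NaCl/EDTA/1% Triton buffer and run on 10% SDS-PAGE. Immunoblots are normalised to β-actin loading control; three repeats.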

A short description of data set [11]: Downregulation of CCND1 protein expression in human MDA-MB-231 cells assessed as fold change in remaining CCND1 level at 10 uM incubated for 24 hrs by immunoblotting analysis (reference value: 1). The data set is classed as functional. The method, boiled down: (§4)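 Cells treated with peptide (10 μM) for 24 h. Lysates in Tris/NaCl/EDTA/1% Triton X-100, run on 10% SDS-PAGE and immunoblotted with ECL detection. β-actin as loading control. Three repeats, quantified against untreated cells.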
On the technique in general: A western blot detects proteins with antibodies after separation by electrophoresis.

The test system of data set [12] is MCF7. Put plainly: Antitumor activity against human MCF7 cells xenografted in BALB/c nude mouse assessed as reduction in tumor weight at 12.5 mg/kg, ip administered every 2 days in presence of 12.5 mg/kg JMJD6 inhibitor. The data set is classed as functional, organism-based. Summed up: as §3
In data set [13] the test system is MCF7. Put plainly: Downregulation of CCND1 gene expression in human MCF7 cells at 10 uM incubated for 6 hrs by RT-qPCR analysis. It is filed as functional, cell-based. The method, boiled down:
as §1

The test system of data set [14] is T47D. Put plainly: Inhibition of colony formation in human T47D cells at 10 uM incubated for 2 weeks by crystal violet staining based assay. The data set is classed as functional, cell-based. Summed up: as §2
Data set [15] concerns MCF7. Put plainly: Antitumor activity against human MCF7 cells xenografted in BALB/c nude mouse assessed as reduction in tumor volume at 12.5 mg/kg, ip administered every 2 days in presence of 50 mg/kg JQ1. The data set is classed as functional, organism-based. Summed up:
as §3

Data set [16] has as its system MCF7. Put plainly: Antitumor activity against human MCF7 cells xenografted in BALB/c nude mouse assessed as reduction in tumor growth at 25 mg/kg, ip administered every 2 days. It is filed as functional, organism-based. Summed up:
(§5)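 Female BALB/c nude mice, 4–6 wk, given 5 × 10^6 cells in PBS subcutaneously; MCF7 mice also had E2 (10^-2 M) brushed on the neck every 2 days. Randomised at ~50 mm3. Peptide in 0.9% saline, 25 mg/kg ip every 2 days. Caliper volume (1/2 × L × W²) every 2 days.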

A short description of data set [17]: Downregulation of BRD4 protein expression in BALB/c mouse tumor xenografted with human MDA-MB-231 cells assessed as fold change in remaining BRD4 level at 25 mg/kg, ip administered every 2 days by immunoblotting analysis. It is filed as functional. Summed up:
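Tumours taken from xenograft mice dosed with peptide at 25 mg/kg ip every 2 days. […] Three repeats.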

Data set [18] can be described thus: Downregulation of JMJD6 protein expression in human MDA-MB-231 cells assessed as fold change in remaining JMJD6 level at 10 uM incubated for 24 hrs by immunoblotting analysis (reference value: 1). The data set is classed as functional. Summed up:
as §4

Data set [19] relates to MDA-MB-231. Put plainly: Antitumor activity against human MDA-MB-231 cells xenografted in BALB/c nude mouse assessed as reduction in tumor growth at 25 mg/kg, ip administered every 2 days. The data set is classed as functional, organism-based. The method, boiled down:
as §5

A short description of data set [20]: Downregulation of BRD4 protein expression in human MDA-MB-231 cells assessed as fold change in remaining BRD4 level at 10 uM incubated for 24 hrs by immunoblotting analysis (reference value: 1). The data set is classed as functional. The method, boiled down: as §4
For data set [21], the system named is MCF7. Put plainly: Antitumor activity against human MCF7 cells xenografted in BALB/c nude mouse assessed as reduction in tumor weight at 12.5 mg/kg, ip administered every 2 days in presence of 50 mg/kg JQ1. It is filed as functional, organism-based. Summed up:
as §3

As to `CC[C@H](C)[C@H](NC(=O)[C@H](Cc1ccc(O)cc1)NC(=O)[C@@H]1C[C@@H](O)CN1C(=O)[C@H](C)NC(=O)[C@@H](NC(=O)CCCCCNC(=O)[C@H](CCC(=O)O)NC(=O)CNC(=O)[C@H](CS)NC(=O)[C@H](CCCCN)NC(=O)[C@H](Cc1ccccc1)NC(=O)[C@H](CCCCN)NC(=O)[C@H](CCC(N)=O)NC(=O)[C@H](CC(N)=O)NC(=O)[C@H](CCCNC(=N)N)NC(=O)[C@H](CCCNC(=N)N)NC(=O)[C@H](CCCNC(=N)N)NC(=O)[C@H](CCCNC(=N)N)NC(=O)[C@H](CCC(N)=O)NC(=O)[C@H](CCCNC(=N)N)NC(=O)[C@H](CCCNC(=N)N)NC(=O)[C@H](CCCCN)NC(=O)[C@H](CCCCN)NC(=O)[C@H](CCCNC(=N)N)NC(=O)CNC(=O)[C@@H](N)Cc1ccc(O)cc1)[C@@H](C)CC)C(=O)O` (H-YGRKKRRQRRRRNQKFKCGE[Ahx]IA[Hyp]YI-OH), the result with T47D [1], with Mus musculus, with MDA-MB-231 [2], in the data set with T47D [3], in the data set with MCF7 [6] and in the data set on T47D [9] was Active. For the same molecule, the outcome in the data set on MCF7 [12], in the data set with MCF7 [13], in the data set on MCF7 [15], with MCF7 [16], with MDA-MB-231 [19] and in the data set on MCF7 [21] was Active. Further, the inhibition result in the data set with MDA-MB-231 [4] and in the data set with T47D [14] was “Active” each time. For the same molecule, the Activity entry in [5], in [7] and in data set [8] was “Non-Toxic” throughout. In addition, the “fold change (FC)” value is recorded as 0.72 in data set [10]; 0.62 in [11]; 0.15 in data set [17]; 0.38 in data set [18]; 0.55 in [20].

Consider H-YGRKKRRQRRRRNQKFKCGE-OH, for which the outcome in the data set with T47D [1], in the data set on Mus musculus, in the data set on MDA-MB-231 [2], with T47D [3], in the data set with MCF7 [6] and in the data set on T47D [9] was Active. In addition, the outcome in the data set on MCF7 [12], in the data set with MCF7 [13], in the data set on MCF7 [15], with MCF7 [16], in the data set on MDA-MB-231 [19] and in the data set with MCF7 [21] was Active. Also, the inhibition result in the data set on MDA-MB-231 [4] and in the data set on T47D [14] was “Active” throughout. For the same molecule, the Activity entry in data set [5], in [7] and in data set [8] was “Non-Toxic” each time. In addition, the “fold change (FC)” value in [10] came to 0.69; in data set [11] it was 0.67; in [17], 0.63; in data set [18], 1.04; in data set [20] it was 1.06.
